In the library only some 1.9% were active in any assay of this set; here they are far more common.
CHRM4 agonist – human M4 muscarinic receptor agonists, primary screen, CHO-K1 cells, Fluo-8 calcium fluorescence. activation, % at 3 µM. actives 0.14% (n = 360,000). CHO-K1 hM4/Gqi5; vehicle 0%, full acetylcholine response 100%. Muscarinic acetylcholine receptor M4 (Homo sapiens), P08173;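 active means activation above the run mean over all test wells plus 3 SD, cut at about 32% in these data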;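 further: peak over basal fluorescence ratio per well then scaled between controls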
M5 PAM – human M5 muscarinic receptor positive allosteric modulators, primary screen, CHO-K1 cells, Fluo-8 calcium fluorescence | Muscarinic acetylcholine receptor M5 (Homo sapiens), P08912 | CHO-K1 hM5, ACh EC20 PAM; 0% = ACh EC20, 100% = ACh EC100 | activation, % at 3 µM | actives 0.3% (n = 360,000) | AID 624038, 2012;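 active means activation above the run cutoff, the mean activation of all test compounds plus 3 SD, cut at about 18% in these data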
Target sequence (P08912 whole entry, looked up): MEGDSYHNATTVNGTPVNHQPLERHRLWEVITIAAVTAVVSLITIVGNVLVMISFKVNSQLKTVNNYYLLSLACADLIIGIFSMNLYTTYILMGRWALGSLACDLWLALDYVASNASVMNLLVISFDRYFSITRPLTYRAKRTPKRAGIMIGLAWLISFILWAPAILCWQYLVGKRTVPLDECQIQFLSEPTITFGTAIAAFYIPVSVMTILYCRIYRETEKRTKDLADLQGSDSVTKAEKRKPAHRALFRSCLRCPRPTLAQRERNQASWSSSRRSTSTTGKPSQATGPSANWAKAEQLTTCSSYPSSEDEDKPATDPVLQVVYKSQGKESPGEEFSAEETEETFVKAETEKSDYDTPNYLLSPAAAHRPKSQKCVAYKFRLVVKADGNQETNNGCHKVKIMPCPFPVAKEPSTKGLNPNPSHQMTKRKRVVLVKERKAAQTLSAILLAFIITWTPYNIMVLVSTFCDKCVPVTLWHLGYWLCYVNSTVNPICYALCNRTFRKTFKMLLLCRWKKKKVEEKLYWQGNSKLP
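System – CHO-K1 hM5 cells · Compound – 3 µM, single dose · Incubation – compound preincubation 140 s before EC20 acetylcholine addition · Technique – Fluo-8 calcium fluorescence · Measure – Max/basal fluorescence ratio as % of EC20–EC100 ACh window · Benchmarks – low control EC20 acetylcholine (0%), high control EC100 acetylcholine (100%) · Replication – singlicate, one well per test compound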
M5 ag – human M5 muscarinic receptor agonists, primary screen, CHO-K1 cells, Fluo-8 calcium fluorescence. activation, % at 3 µM. actives 0.19% (n = 360,000). CHO-K1 hM5 cells; 0% DMSO wells, 100% maximal acetylcholine response. AID 624037, 2012. Muscarinic acetylcholine receptor M5 (Homo sapiens), P08912;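 active means activation above the run's mean over test compounds plus 3 SD, cut at about 23% in these data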;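 further: signal is peak over basal fluorescence ratio across the kinetic read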
CHRM4 antagonist – human M4 muscarinic receptor antagonists, primary screen, CHO cells, Fluo-8 calcium fluorescence | CHO-hM4 cells, ACh EC80 | inhibition, % at 3 µM | actives 0.73% (n = 360,000);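 active means inhibition above its plate's cutoff, the mean inhibition of sample wells plus 3 SD, cut at about 27% in these data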
CHRM5 antagonist – human M5 muscarinic receptor antagonists, primary screen, CHO cells, Fluo-8 calcium fluorescence; actives 0.59% (n = 360,000); CHO-hM5 cells, ACh EC80; Muscarinic acetylcholine receptor M5 (Homo sapiens), P08912; inhibition, % at 3 µM; AID 624040, 2012;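 active means inhibition above a per-plate cutoff, the mean of that plate's test compounds plus 3 SD, cut at about 27% in these data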
CHRM4 PAM – human M4 muscarinic receptor positive allosteric modulators, primary screen, CHO-K1 cells, Fluo-8 calcium fluorescence. CHO-K1 hM4/Gqi5, ACh EC20; 0% = ACh EC20, 100% = maximal ACh. actives 0.4% (n = 360,000). activation, % at 3 µM. AID 624126, 2012;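 active means activation above its plate's cutoff, the mean activation of sample wells plus 3 SD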
Of the large screens only hits and unclear results are named; the others gave an inactive call.

CCCCNC(=S)Nc1ccccc1Cc1ccccc1	M5 PAM 23
COc1cc(N(Cc2ccccc2)Cc2ccccc2)c2ncn(C(C)C)c2c1	none
CC(=O)Nc1cccc(NC(=O)C2CCCN2C(=O)Nc2cccc(C)c2)c1 (stereo unspecified)	none
COc1cccc(NC(=O)C2(C)CCN2C(=O)CCc2ccc(Cl)cc2Cl)c1 (stereo unspecified)	none
CNCC/C=C1/c2ccccc2CSc2ccccc21	CHRM4 antagonist 43, CHRM5 antagonist 81
COc1ccc(N(CC(=O)NCc2ccc(Cl)cc2)S(=O)(=O)c2c(C)n[nH]c2C)cc1	CHRM5 antagonist 30
C[C@H]1O[C@H](C2CCCC2)CC2=C1C(=O)OC(C)(C)O2	none
c1ccc(Nc2ccc3c4c(cccc24)CC3)cc1	M5 ag 27, CHRM4 antagonist 33, CHRM5 antagonist 37
CC1CCC2(CC1)NC(=O)N(CC(=O)NCc1ccc3c(c1)OCO3)C2=O (stereo unspecified)	CHRM5 antagonist 31
Cc1cc(=O)c(C(=O)Nc2cccc(C(=O)NC3CC3)c2)nn1-c1ccccc1	none
CCOC(=O)C1=CCN(S(=O)(=O)c2ccc(C)cc2)C1c1ccccc1F (stereo unspecified)	none
CC(=O)Nc1ccc(OCCCN2CCC(C(O)(c3ccccc3)c3ccccc3)CC2)cc1	CHRM4 antagonist 86, CHRM5 antagonist 64
CCc1cccc(C)c1NC(=O)c1ccccc1	none
COc1ccc(-n2c(/C=C(\C)O)nc(=O)c3c(C)cc(C)nc32)cc1	CHRM4 PAM 34
CC1(C(=O)NS(=O)(=O)c2cccc(F)c2)CCN1C(=O)c1cccc(F)c1 (stereo unspecified)	none
COc1ccc2[nH]c3c(=O)n(CCCN4CCOCC4)cnc3c2c1	M5 PAM 20.9
CCn1cc(C(=O)NCc2ccco2)c(=O)c2ccc(C)nc21	CHRM4 PAM 18.9
O=C(O)c1ccc(CNCc2ccccc2Cl)cc1	none
COc1ccccc1NS(=O)(=O)c1cccc(-n2c(O)c(C=Nc3ccccc3C(=O)O)c3ccccc3c2=O)c1	CHRM4 PAM 36.4
NCCCCCc1nnc(SCc2ccccc2Cl)o1	CHRM5 antagonist 28.1
COc1cc(C)ccc1S(=O)(=O)N1CCN(C23CC4CC(CC(C4)C2)C3)CC1	CHRM4 antagonist 89
CC1=C(C(=O)OCC2CCCO2)C(c2ccncc2)C2=C(CCCC2=O)N1 (stereo unspecified)	none
C=C1SC(Nc2c(C)cccc2C)=NC12CCCCC2	CHRM4 antagonist 29
CCOC(=O)CN(C(=O)CSc1nnc(CNc2ccc(F)cc2)n1C)c1ccccc1	CHRM4 PAM 18
CN(C)S(=O)(=O)c1cccc(-c2nnc(SCC(=O)NCCCCCC(=O)O)n2-c2ccc(F)cc2)c1	CHRM4 PAM 25
CCOc1ccc(-c2nnc(-c3ccncc3)o2)cc1	M5 PAM 42, CHRM4 PAM 25
Cc1cccc(C(=O)OCC(=O)N(CC(C)C)c2c(N)n(Cc3ccccc3)c(=O)[nH]c2=O)c1C	none
COc1cc(CCC(=O)OCC(=O)Nc2ncc(Cl)cc2Cl)cc(OC)c1OC	none
OC[C@@H]1CN(Cc2ccco2)C[C@H](n2cnc3c(NC4CC4)ncnc32)O1	none
c1coc(CN(Cc2ccco2)c2ncnc3c2oc2ccccc23)c1	CHRM4 antagonist 36.8, CHRM5 antagonist 31.5
COc1ccc(CCNC(=O)CC2SC(=NCc3ccccc3)NC2=O)cc1 (stereo unspecified)	none
Cc1cccc(C)c1NC(=O)CS(=O)CC(=O)Nc1ccc(F)cc1F (stereo unspecified)	none
CN(C)c1ccc(NC(=O)C[n+]2ccccc2)cc1	none
Cc1c(N=Cc2c(O)n(C)c(=O)c3ccccc23)c(=O)n(-c2ccccc2)n1C	none
COc1ccc(OCCNC(=O)C2(C)CCN2Cc2ccc(SC)cc2)cc1 (stereo unspecified)	none
COc1ccc(C2C(C(=O)N3CCN(c4ccccc4)CC3)c3ccccc3C(=O)N2C)cc1 (stereo unspecified)	none
Cc1ccc(OS(=O)(=O)c2c(C)nn(C)c2Cl)c(C)c1	CHRM4 antagonist 43, CHRM5 antagonist 31
CCc1nc2ccc(C(=O)Nc3cccc(OC)c3)cn2c1N(CC)CCOC	none
O=C(CN1CCN(C(C(=O)Nc2ccc(Cl)cc2C(F)(F)F)c2ccccc2)CC1)NC1CC1 (stereo unspecified)	none
COc1ccc(CCN2CCC(CN3C(=S)NC[C@@H]3CC(C)C)CC2)cc1OC	none
CCOC(=O)C1CCN(C(=O)C2CCN(c3ncnc4c3nc3n4CCCCC3)CC2)CC1	none
CN1C(=O)C(O)(CC(=O)c2ccncc2)c2ccccc21 (stereo unspecified)	CHRM4 PAM 19
C=C(C)COc1ccc(-c2ncnc(C(F)(F)F)c2-c2ccc(OC)cc2)c(O)c1	none
COc1ccc(-c2nc3ccc(Br)cn3c2CC(C)(C)C)cc1OC	none
COc1ccccc1NC(=O)Cc1nnc(SCC(=O)NC2CCCC2)n1C	none
Cn1c(-c2ccc3c(c2)OCO3)cnc1NCc1cccc(Cl)c1	CHRM4 antagonist 32.3
Cn1c(-c2ccc3c(c2)OCO3)cnc1NCc1ccccc1	none
COc1ccc(N(CC(=O)NCCc2ccccc2)C(=O)c2csnn2)cc1	CHRM5 antagonist 32
CCOc1ccc(NC(=NCc2ccc3c(c2)OCO3)SC2CC(=O)N(c3ccccc3)C2=O)cc1 (stereo unspecified)	none
CCCCN1C(=O)/C(=C/C=C2/CC(C)(C)CN2C)SC1=S	CHRM4 agonist 34.2, M5 ag 46.8, CHRM5 antagonist 36.1
Cn1c(=O)c2nc(NCc3ccccc3)cnc2n(C)c1=O	none
O=S(=O)(Nc1cccc2ncccc12)c1cccs1	CHRM4 antagonist 37
OCCN1CCN(CCCN2c3ccccc3Sc3ccc(Cl)cc32)CC1	CHRM4 antagonist 98, CHRM5 antagonist 34
CCOc1ccccc1NC(=O)C1CC(=O)n2ncnc2N1 (stereo unspecified)	CHRM4 antagonist 28.2
Cc1cc2c(NCCc3ccccc3)ncnc2s1	none
Cc1nnc(SCc2nnc(-c3cccs3)o2)n1Cc1ccccc1	none
Cc1ccnc(SCC(=O)Nc2sccc2C#N)n1	none
NCCCCCc1cn(CC(=O)NCCCCCCCCCCC(=O)N2CCNCC2)nn1	CHRM4 PAM 23
COc1ccc(CC(=O)NC(C)c2nnc(SCCC(=O)Nc3ccccc3)n2C)cc1 (stereo unspecified)	M5 PAM 18

Screening data (PubChem BioAssay)
